The values below come from ChEMBL document CHEMBL1122735, “Synthesis and activity of novel nitropyrazines for use as hypoxic cell radiosensitizers” (J Med Chem, 1984).

Data set [1] can be described thus: Compound was evaluated for the chronic aerobic cytotoxicity in chinese hamster lung fibroblast like cells after 7 days exposure in air at 37 degree Centigrade. The format is cell-based, Cricetulus griseus. The note with it: 168 h. The method, boiled down: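 V79 379A Chinese hamster lung fibroblast-like cells kept in Eagle's MEM with fcs. Cells plated in Petri dishes and held with a range of sensitizer concentrations for 7 days at 37 °C in air plus 5% CO2, then colonies scored. The concentration reducing colony number to 50% was estimated.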

Data set [2] can be described thus: Compound was evaluated for the acute cytotoxicity chinese hamster lung fibroblast like cells after 2 hr exposure in nitrogen at 22 degree Centigrade. The format is cell-based, Cricetulus griseus. The method, boiled down:
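V79 379A Chinese hamster lung fibroblast-like cells, taken from log-phase suspension culture, allowed to attach to glass dishes in Eagle's MEM + 10% fcs at 37 °C for 2-3 h. Exposed to a range of sensitizer concentrations for 2 h at room temperature (22 °C) under N2 + 5% CO2. Sensitizer then replaced with fresh medium, followed by 7 days at 37 °C in air + 5% CO2 and colony scoring. Value is the concentration giving 75% colony-forming survival.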

Data set [3] is described as follows: Sensitizer enhancement ratio was reported at 10E-3 mol/dmE-3 concentration. The method in brief: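 Asynchronous log-phase V79 379A cells, attached to glass dishes, irradiated at room temperature with 250 kVp X-rays (0.5 mm Cu + 0.8 mm Al filter, 3.26 gray min-1) in the presence of sensitizer, triplicate dishes per point; colonies scored. ER = dose for 10^-2 survival without sensitizer divided by dose with sensitizer, or ratio of final linear survival-curve slopes.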

A short description of data set [4]: Partition coefficient which was measured in octanol-buffer system at pH 7, 22 degree Centigrade. The format is physicochemical. The conditions noted are these: octanol/water. The method, boiled down: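 Partition coefficient taken as C(octanol)/C(pH 7 buffer) at 22 °C.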

Where only a bound is given, the exact number is not on record here.

`COC(=O)c1nc(NCC(O)CO)cnc1[N+](=O)[O-]` (stereo not given) showed a Cytotoxicity in data set [1] of over 500 µM. Moreover, the Acute toxicity in data set [2] was over 5 mM. The Ratio in data set [3] is 1.3. In data set [4], this molecule registered a Partition coefficient of 0.79.
Taken in the same sequence, the figures for `Nc1nc(NCCO)c(Cl)nc1[N+](=O)[O-]` were 260 µM, over 3 mM, 1.22 and 1.32.
`O=[N+]([O-])c1cnc(NC(CO)C(O)CO)cn1` (stereo not given) displayed a Cytotoxicity in data set [1] of 650 µM. In data set [2], this molecule displayed an Acute toxicity of over 5 mM. Besides, in data set [3], the Ratio turned out to be 1.1. The Partition coefficient in data set [4] is recorded as 0.13.
In turn, `CC(=O)Nc1nc(NC(CO)C(O)CO)c(Cl)nc1[N+](=O)[O-]` (stereo not given) returned a Cytotoxicity in data set [1] of 400 µM. The Acute toxicity in data set [2] is over 3.3 mM. The Ratio in data set [3] worked out at 1.35. In addition, the Partition coefficient in data set [4] was found to be 0.22.
`Nc1nc(NCC(O)CO)c(Cl)nc1[N+](=O)[O-]` (stereo not given): the Cytotoxicity in data set [1] came to 580 µM. The molecule further registered an Acute toxicity in data set [2] of over 4 mM. Also, the Ratio in data set [3] was determined as 1.25. In data set [4], the Partition coefficient was determined as 0.6.
Taken in the same sequence, the figures for `CC(=O)Nc1nc(N2CCN(C)CC2)c(Cl)nc1[N+](=O)[O-]` were 25 µM, 0.16 mM, 1.5 and 3.18.
Molecule `CC(=O)Nc1nc(NCC(O)CO)c(Cl)nc1[N+](=O)[O-]` (stereo not given) had a Cytotoxicity in data set [1] of 96 µM. In addition, the Acute toxicity in data set [2] was found to be 4 mM. In addition, in data set [3], the Ratio stood at 1.3. The Partition coefficient in data set [4] was determined as 1.01.
In turn, `O=[N+]([O-])c1nccnc1NCC(O)CO` (stereo not given) yielded a Cytotoxicity in data set [1] of 27 µM. For the same molecule, the Acute toxicity in data set [2] was 0.7 mM. Besides, in data set [3], the Ratio is 1.71. In data set [4], this molecule showed a Partition coefficient of 0.32.
As for `COCC(O)Cn1ccnc1[N+](=O)[O-]` (stereo not given) [MISONIDAZOLE], in data set [1], the Cytotoxicity stood at 1300 µM. Besides, in data set [2], the Acute toxicity stood at 30 mM. The molecule further yielded a Partition coefficient in data set [4] of 0.48.
